Test results from ChEMBL document CHEMBL1152818, “Structural bioinformatics-based design of selective, irreversible kinase inhibitors” (Science, 2005).
The source made the active and inactive calls. No cut-off for these calls is given here.

What was measured:
[1] = test system: Tyrosine-protein kinase transforming protein Src (Avian leukosis virus RSA (RSV-SRA) (Rous sarcoma virus (strainSchmidt-Ruppin A))), P00524 [V281C]; assay: Reversion of Rous sarcoma virus V-src V281C mutant-dependent cell morphology in mouse NIH-3T3 cells assessed as cells acquiring actin stress fibres at 1 uM after 16 hrs by phalloidin-FITC and DAPI staining; format: cell-based; settings: NIH3T3
[2] = test system: Tyrosine-protein kinase transforming protein Src (Avian leukosis virus RSA (RSV-SRA) (Rous sarcoma virus (strainSchmidt-Ruppin A))), P00524 [V281C]; assay: Inhibition of Rous sarcoma virus V-src V281C mutant expressed in mouse NIH-3T3 cells assessed as reduction in steady-state phosphotyrosine level preincubated for 1 hr by Western blot; format: cell-based; settings: NIH3T3
NIH3T3 [3] = assay: Inhibition of Rous sarcoma virus wild type V-src expressed in mouse NIH-3T3 cells assessed as reduction in steady-state phosphotyrosine level preincubated for 1 hr by Western blot; format: cell-based
NIH3T3 [4] = assay: Reversion of Rous sarcoma virus wild type V-src-dependent cell morphology in mouse NIH-3T3 cells assessed as cells acquiring actin stress fibres at 1 uM after 16 hrs by phalloidin-FITC and DAPI staining; format: cell-based
[5] = molecular target: Tyrosine-protein kinase Fyn (Homo sapiens, UniProt P06241, V285C); assay: Inhibition of FYN Val285Cys mutant expressed in Escherichia coli
Tyrosine-protein kinase Fyn, sequence (P06241 2-537 V285C limits assumed): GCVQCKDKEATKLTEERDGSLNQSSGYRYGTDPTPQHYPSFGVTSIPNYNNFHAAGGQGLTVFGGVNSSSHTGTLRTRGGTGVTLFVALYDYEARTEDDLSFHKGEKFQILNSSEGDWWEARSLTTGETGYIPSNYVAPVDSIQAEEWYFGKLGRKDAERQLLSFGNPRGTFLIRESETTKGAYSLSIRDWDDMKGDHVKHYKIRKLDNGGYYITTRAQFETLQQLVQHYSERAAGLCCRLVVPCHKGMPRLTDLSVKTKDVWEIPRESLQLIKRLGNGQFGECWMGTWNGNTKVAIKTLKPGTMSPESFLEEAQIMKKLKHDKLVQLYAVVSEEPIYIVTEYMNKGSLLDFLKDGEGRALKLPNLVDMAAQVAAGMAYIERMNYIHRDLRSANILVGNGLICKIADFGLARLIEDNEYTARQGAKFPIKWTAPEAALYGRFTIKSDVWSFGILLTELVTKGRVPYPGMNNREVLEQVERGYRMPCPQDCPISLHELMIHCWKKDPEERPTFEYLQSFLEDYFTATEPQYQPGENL

[6] = molecular target: Ribosomal protein S6 kinase alpha-1 (Homo sapiens) (UniProt Q15418); assay: Binding affinity to RSK1 in HEK293 cells assessed as protein labeling at 1 µM preincubated for 1 hr by enhanced chemiluminescence detection
Ribosomal protein S6 kinase alpha-1 (Homo sapiens), sequence (Q15418 whole entry): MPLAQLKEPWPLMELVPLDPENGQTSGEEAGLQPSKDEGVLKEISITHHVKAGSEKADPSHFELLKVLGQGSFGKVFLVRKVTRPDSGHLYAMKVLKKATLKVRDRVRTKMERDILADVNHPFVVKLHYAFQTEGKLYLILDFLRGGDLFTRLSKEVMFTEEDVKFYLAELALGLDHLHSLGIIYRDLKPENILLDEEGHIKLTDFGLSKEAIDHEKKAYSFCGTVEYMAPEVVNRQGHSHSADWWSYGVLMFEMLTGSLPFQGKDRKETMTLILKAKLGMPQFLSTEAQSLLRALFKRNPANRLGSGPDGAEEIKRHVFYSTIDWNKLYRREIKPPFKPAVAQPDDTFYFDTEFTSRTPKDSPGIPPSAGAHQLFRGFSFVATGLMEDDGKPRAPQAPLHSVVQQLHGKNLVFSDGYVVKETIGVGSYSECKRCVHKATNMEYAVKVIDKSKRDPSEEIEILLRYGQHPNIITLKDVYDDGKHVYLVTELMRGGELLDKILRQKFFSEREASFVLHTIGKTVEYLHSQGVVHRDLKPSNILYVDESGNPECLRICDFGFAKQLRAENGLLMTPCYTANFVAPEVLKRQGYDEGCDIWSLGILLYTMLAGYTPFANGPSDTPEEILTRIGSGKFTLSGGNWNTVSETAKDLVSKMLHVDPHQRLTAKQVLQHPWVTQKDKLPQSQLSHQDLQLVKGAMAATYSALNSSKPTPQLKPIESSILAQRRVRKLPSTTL

[7] = molecular target: T1, Ribosomal protein S6 kinase alpha-3 (Homo sapiens, UniProt P51812); assay: Binding affinity to wild type RSK2 at 1 uM preincubated for 1 hr by denaturing gel electrophoresis and Western blot
T1 sequence (P51812 whole entry, the tested form may be a part): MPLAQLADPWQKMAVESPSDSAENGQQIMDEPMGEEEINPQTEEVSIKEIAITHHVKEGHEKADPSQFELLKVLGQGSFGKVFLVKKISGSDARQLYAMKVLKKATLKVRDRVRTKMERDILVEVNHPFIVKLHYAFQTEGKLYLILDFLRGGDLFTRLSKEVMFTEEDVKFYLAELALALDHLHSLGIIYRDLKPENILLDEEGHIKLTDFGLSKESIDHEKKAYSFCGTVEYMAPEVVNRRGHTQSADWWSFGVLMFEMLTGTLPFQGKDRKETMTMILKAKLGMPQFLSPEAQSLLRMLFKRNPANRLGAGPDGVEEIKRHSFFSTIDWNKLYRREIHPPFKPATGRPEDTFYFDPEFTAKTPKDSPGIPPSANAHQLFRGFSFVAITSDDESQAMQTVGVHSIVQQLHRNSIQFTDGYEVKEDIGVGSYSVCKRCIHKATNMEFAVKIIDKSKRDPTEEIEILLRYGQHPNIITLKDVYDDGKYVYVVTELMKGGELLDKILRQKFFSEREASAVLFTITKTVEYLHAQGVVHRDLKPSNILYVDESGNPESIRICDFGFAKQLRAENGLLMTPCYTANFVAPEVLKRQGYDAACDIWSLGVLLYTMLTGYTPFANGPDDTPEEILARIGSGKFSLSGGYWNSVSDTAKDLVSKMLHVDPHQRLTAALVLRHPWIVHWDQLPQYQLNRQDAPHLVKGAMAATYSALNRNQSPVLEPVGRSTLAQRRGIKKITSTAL
Procedure, shortened: (§1)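 His6-tagged RSK2 C-terminal kinase domains (WT or mutant) exposed to 1 μM biotin-fmk for 1 hour in the presence of His6-ERK2. Proteins resolved by SDS-PAGE. Western blot probed with streptavidin-HRP for covalent label and anti-His6 for total protein.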

[8] = test system: Ribosomal protein S6 kinase alpha-3 (Homo sapiens), P51812 [C436V]; assay: Binding affinity to RSK2 C436V mutant at 1 uM preincubated for 1 hr by denaturing gel electrophoresis and Western blot; procedure, shortened: as §1
Ribosomal protein S6 kinase alpha-3 (Homo sapiens), P51812 [C436V], sequence (P51812 whole entry C436V): as the sequence (P51812 whole entry, the tested form may be a part) above, with C436V counted along it

[9] = molecular target: T1, Ribosomal protein S6 kinase alpha-3; assay: Binding affinity to RSK2 in HEK293 cells assessed as protein labeling at 1 µM preincubated for 1 hr by enhanced chemiluminescence detection
[10] = molecular target: Ribosomal protein S6 kinase alpha-1 (Homo sapiens) (UniProt Q15418); assay: Binding affinity to RSK1 in HEK293 cells assessed as protein labeling at 1 µM preincubated for 1 hr by immunodepletion method
[11] = test system: Ribosomal protein S6 kinase alpha-3 (Homo sapiens), P51812 [T493M]; assay: Binding affinity to RSK2 T493M mutant at 1 uM preincubated for 1 hr by denaturing gel electrophoresis and Western blot; procedure, shortened: as §1
Ribosomal protein S6 kinase alpha-3 (Homo sapiens), P51812 [T493M], sequence (P51812 whole entry T493M): as the sequence (P51812 whole entry, the tested form may be a part) above, with T493M counted along it

[12] = molecular target: T1, Ribosomal protein S6 kinase alpha-3; assay: Binding affinity to RSK2 in HEK293 cells assessed as protein labeling at 1 µM preincubated for 1 hr by immunodepletion method
[13] = molecular target: Ribosomal protein S6 kinase alpha-5 (Homo sapiens) (UniProt O75582); assay: Inhibition of MSK1-mediated histone H3 Ser10 phosphorylation expressed in serum starved african green monkey COS7 cells by Western blot; format: cell-based; settings: COS-7
Ribosomal protein S6 kinase alpha-5 (Homo sapiens), sequence (O75582 whole entry, looked up): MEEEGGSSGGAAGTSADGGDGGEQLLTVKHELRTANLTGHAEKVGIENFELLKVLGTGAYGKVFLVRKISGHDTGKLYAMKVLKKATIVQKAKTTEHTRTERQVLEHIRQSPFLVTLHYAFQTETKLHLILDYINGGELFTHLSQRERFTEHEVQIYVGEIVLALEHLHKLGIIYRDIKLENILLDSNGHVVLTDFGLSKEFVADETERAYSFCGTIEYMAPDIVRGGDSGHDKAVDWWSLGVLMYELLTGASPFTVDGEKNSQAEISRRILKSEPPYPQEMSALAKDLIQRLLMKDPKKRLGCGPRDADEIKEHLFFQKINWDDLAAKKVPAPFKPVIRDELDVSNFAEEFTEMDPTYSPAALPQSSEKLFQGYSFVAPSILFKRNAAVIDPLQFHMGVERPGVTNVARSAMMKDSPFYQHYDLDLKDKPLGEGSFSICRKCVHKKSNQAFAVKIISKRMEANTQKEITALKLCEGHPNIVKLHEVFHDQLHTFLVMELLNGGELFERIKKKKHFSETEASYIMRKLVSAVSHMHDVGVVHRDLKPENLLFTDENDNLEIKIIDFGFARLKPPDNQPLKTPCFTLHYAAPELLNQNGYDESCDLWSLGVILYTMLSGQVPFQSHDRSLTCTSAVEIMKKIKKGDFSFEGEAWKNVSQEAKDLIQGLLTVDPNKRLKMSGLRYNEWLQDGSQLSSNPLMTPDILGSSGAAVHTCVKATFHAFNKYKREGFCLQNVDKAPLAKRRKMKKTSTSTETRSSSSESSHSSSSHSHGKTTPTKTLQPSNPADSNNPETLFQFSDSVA
Procedure, shortened: (§2)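 COS-7 cells transfected with HA-tagged WT or M498T MSK1. Lysed in Laemmli buffer. Western blots probed for phospho-Ser386 RSK (MSK1 autophosphorylation), HA epitope and phospho-Ser10 histone H3.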

COS-7 [14] = assay: Inhibition of EGF-stimulated ERK1 phosphorylation in serum starved african green monkey COS7 cells at 10 µM by Western blot; settings: Chlorocebus aethiops
[15] = test system: Ribosomal protein S6 kinase alpha-5 (Homo sapiens), O75582 [M498T]; assay: Inhibition of MSK1 M498T mutant phosphorylation expressed in serum starved african green monkey COS7 cells by Western blot; format: cell-based; settings: COS-7; procedure, shortened: as §2
Ribosomal protein S6 kinase alpha-5 (Homo sapiens), O75582 [M498T], sequence (O75582 whole entry M498T): as the sequence (O75582 whole entry, looked up) above, with M498T counted along it

COS-7 [16] = assay: Inhibition of EGF-stimulated ERK2 phosphorylation in serum starved african green monkey COS7 cells at 10 µM by Western blot; settings: Chlorocebus aethiops
[17] = Inhibition of EGF-stimulated RSK2 Ser386 autophosphorylation in serum starved african green monkey COS7 cells by immunoprecipitation and Western blot; format: cell-based, Chlorocebus aethiops; settings: cos-7
Procedure, shortened: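 COS-7 cells serum-deprived 20 h, exposed to a range of inhibitor concentrations, then stimulated with EGF (1 ng/mL) for 10 min. Endogenous RSK2 immunoprecipitated and blotted for phospho-Ser386 and total RSK2. EC50 taken from the concentration series.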

NIH3T3 [18] = assay: Inhibition of PMA-stimulated histone H3 phosphorylation in mouse NIH-3T3 cells at 10 uM by SDS page and Western blot; format: functional, cell-based
[19] = molecular target: Ribosomal protein S6 kinase alpha-3 (Homo sapiens, UniProt P51812, C436V); assay: Inhibition of RSK2 C-terminal kinase domain C436V mutant expressed in Escherichia coli preincubated for 30 mins
Ribosomal protein S6 kinase alpha-3 (Homo sapiens, UniProt P51812, C436V), sequence (P51812 whole entry C436V, the tested form may be a part): as the sequence (P51812 whole entry, the tested form may be a part) above, with C436V counted along it
Procedure, shortened: (§3)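 His6-tagged RSK2 CTDs (WT or mutant) expressed in E. coli, activated with bacterially expressed His6-ERK2 plus ATP. Enzyme at 1 nM pretreated with inhibitor for 30 min, then assayed with 0.1 mM ATP and 0.1 mM "CTD-tide" peptide substrate.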

[20] = molecular target: Ribosomal protein S6 kinase alpha-3 (Homo sapiens, UniProt P51812, T493M); assay: Inhibition of RSK2 C-terminal kinase domain T493M mutant expressed in Escherichia coli preincubated for 30 mins; procedure, shortened: as §3
Ribosomal protein S6 kinase alpha-3 (Homo sapiens, UniProt P51812, T493M), sequence (P51812 whole entry T493M, the tested form may be a part): as the sequence (P51812 whole entry, the tested form may be a part) above, with T493M counted along it

[21] = molecular target: T1, Ribosomal protein S6 kinase alpha-3; assay: Inhibition of RSK2 C-terminal kinase domain expressed in Escherichia coli preincubated for 30 mins; procedure, shortened: as §3

## Cc1ccc(-c2c(C(=O)CCl)n(CCCO)c3ncnc(N)c23)cc1
[1]
  Activity: 2%
[2]
  Activity: Active
NIH3T3 [3]
  Activity: inactive
NIH3T3 [4]
  Activity: 75%
[5]
  IC50: 100 nM

## Cc1ccc(-c2c(C(=O)CF)n(CCCOC(=O)NCCCCNC(=O)CCCC[C@@H]3SC[C@H]4NC(=O)N[C@@H]34)c3ncnc(N)c23)cc1
[6]
  Activity: Active
[7]
  Activity: Active
[8]
  Activity: inactive
[9]
  Activity: Active
[10]
  Activity: Active
[11]
  Activity: inactive
[12]
  Activity: Active

## Cc1ccc(-c2c(C(=O)CF)n(CCCO)c3ncnc(N)c23)cc1
[13]
  Activity: inactive
COS-7 [14]
  Activity: inactive
[15]
  Activity: Active
COS-7 [16]
  Activity: inactive
[17]
  EC50: 200 nM
NIH3T3 [18]
  Activity: inactive
[5]
  IC50: 1 nM

## Cc1ccc(-c2cn(CCCO)c3ncnc(N)c23)cc1
[19]
  IC50: 430 nM
[20]
  IC50: > 30 µM
[21]
  IC50: 1200 nM
